Experimental data collected from several papers.
Protocols differ between the studies behind these lines.
Target: Mitogen-activated protein kinase 9 (MAPK9, Homo sapiens, UniProt P45984)

For `Cn1c2c(c3ccc(Cl)c(Cl)c31)C(C#N)C(C)(C)NC2=O` (centres unmarked), the ΔTm was 0.4 °C (thermal stability, DSF; 10 µM).
The inhibition of `COc1cc2ncnc(Nc3ccc(Oc4ccccc4)cc3C)c2cc1OC` is reported as 5% (enzyme activity, inhibitor; 1 µM).
For `CC(=O)Nc1c(C(C)=O)c(=O)n(C)c2nc(-c3ccc(Cl)cc3Cl)c(-c3ccc(Cl)cc3)cc12`, the remaining binding was 100% (cell-free assay, competition with immobilised ligand; 1 µM).
For `CCC1(CC)NC(=O)c2c(c3ccc(Cl)c(Cl)c3n2C)C1C#N` (centres unmarked), the ΔTm was 0.1 °C (thermal stability, DSF; 10 µM).
With `Cc1ccc(C(=O)NCc2ccsc2)cc1C#Cc1cn(C(C)C)c2ncnc(N)c12` the activity vs control was 85% (enzyme activity, inhibitor; 1 µM).
With `Clc1ccc(Nc2nnc(Cc3ccncc3)c3ccccc23)cc1` the remaining signal was 97.5% (cell-free assay; 0.5 µM).
For `Cn1nc(C(F)(F)F)cc1-c1cnc(N2CCc3cc(S(=O)(=O)Nc4c(F)cc(Cl)cc4F)cc(N4CCCC4=O)c32)nc1`, the remaining binding was 95% (cell-free assay, competition with immobilised ligand; 1 µM).
`O=C1NC(=O)c2cc(Nc3ccc(F)cc3)c(Nc3ccc(F)cc3)cc21` gave a remaining signal of 61.4% (cell-free assay; 0.5 µM).
`COc1ccc2c(O[C@@H]3C[C@H]4C(=O)N[C@]5(C(=O)O)CC5/C=C\CCCCC[C@H](NC(=O)OC5CCCC5)C(=O)N4C3)cc(-c3csc(NC(=O)C(C)C)n3)nc2c1C` (some centres unmarked) gave a remaining binding of 71% (cell-free assay, competition with immobilised ligand; 1 µM).
`Nc1ncnc2occ(-c3ccc(NC(=O)Nc4cc(C(F)(F)F)ccc4F)cc3)c12` gave a remaining signal of 0% (cell-free assay, inhibitor; 20 µM).
The remaining signal of `CCN(CC)CCNC(=O)c1c(C)[nH]c(/C=C2\C(=O)Nc3ccc(F)cc32)c1C` is reported as 96.7% (cell-free assay; 0.5 µM).
`CNC(=O)c1cc(Oc2ccc(NC(=O)Nc3ccc(Cl)c(C(F)(F)F)c3)cc2)ccn1` has an inhibition of 7% (enzyme activity, inhibitor; 0.3 µM).
The remaining signal of `N#CCCc1ccc2c(c1)-c1[nH]c3ccc([N+](=O)[O-])cc3c1CC(=O)N2` is reported as 97.1% (cell-free assay; 0.5 µM).
The remaining activity of `Cc1sc(C(=O)NC2COC2)cc1-n1cc(NC(=O)Nc2c(F)cccc2Cl)cn1` is reported as 51.9% (enzyme activity, inhibitor; 10 µM).
With `Cn1c2c(c3ccc(Cl)c(Cl)c31)C(C#N)C1(CCCC1)NC2=O` (centres unmarked) the ΔTm was -0.1 °C (thermal stability, DSF; 10 µM).
For `CNC(=O)Nc1ccc2c(c1)CC[C@@]21OC(=O)N(CC(=O)N(Cc2ccc(F)cc2)[C@@H](C)C(F)(F)F)C1=O`, the remaining binding was 70% (cell-free assay, competition with immobilised ligand; 1 µM).
`Cc1ccc(C(=O)Nc2ccc(CN3CCN(C)CC3)c(C(F)(F)F)c2)cc1C#Cc1cnc2cccnn12` gave a remaining activity of 62% (enzyme activity, inhibitor; 23.5 nM).
With `Cc1cc(NC(=O)c2cccc(S(F)(F)(F)(F)F)c2)cc(-n2ccn3nc(-c4cccnc4)cc23)c1` the remaining binding was 76.9% (cell-free assay, competition with immobilised ligand; 1 µM).
`COc1cc(Nc2cnc(C#N)c(O[C@H](C)CN(C)C)n2)ncc1-c1cnn(C)c1` has a remaining activity of 79% (enzyme activity, inhibitor, radiometric; 10 µM).
`Nc1nc(NC2CCCCC2)sc1C(=O)c1ccccc1` has a remaining activity of 39% (enzyme activity, inhibitor; 10 µM).
The remaining binding of `FC(F)(F)c1ccc2c(c1)nc(-c1cccnc1)n2C1CC1` is reported as 100% (cell-free assay, competition with immobilised ligand; 1 µM).
The remaining activity of `Nc1nc(Nc2ccccc2)sc1C(=O)c1c(F)cccc1F` is reported as 81% (enzyme activity, inhibitor; 10 µM).
`CNC(=O)c1ccc(Nc2ncc(C(F)(F)F)c(NCc3nccnc3N(C)S(C)(=O)=O)n2)cc1` has a remaining binding of 95% (cell-free assay, competition with immobilised ligand; 0.1 µM).
`CCN1CCC2(CC1)NC(=O)c1c(c3ccc(Cl)c(Cl)c3n1C)C2C#N` (racemic) has a ΔTm of -0.1 °C (thermal stability, DSF; 10 µM).
`Cn1c(=O)n(-c2ccc(C(C)(C)C#N)cc2)c2c3cc(-c4cnc5ccccc5c4)ccc3ncc21` has a remaining activity of 89% (enzyme activity, inhibitor; 10 µM).
The remaining binding of `C[C@@H](c1cccc(C#N)c1)n1cc(Cl)cc(C(N)=O)c1=N` is reported as 82% (cell-free assay, competition with immobilised ligand; 1 µM).
For `CC1(C)NC(=O)c2[nH]c3c(Cl)c(Cl)ccc3c2C1C#N` (centres unmarked), the ΔTm was 0.8 °C (thermal stability, DSF; 10 µM).
With `CC(C)(C)c1nc(-c2cccc(NS(=O)(=O)c3c(F)cccc3F)c2F)c(-c2ccnc(N)n2)s1` the remaining activity was 105% (enzyme activity, inhibitor, radiometric; 1 µM).
With `Cn1c2c(Cl)c(Cl)ccc2c2cc(N)[nH]c(=O)c21` the ΔTm was 0.7 °C (thermal stability, DSF; 10 µM).
The activity vs control of `COc1cc(/C=C/C(=O)CC(=O)/C=C/c2ccc(O)c(OC)c2)ccc1O` is reported as 104% (enzyme activity, inhibitor; 1 µM).
`O=C(Nc1cnn(-c2csc(C(=O)NC3COC3)c2)c1)Nc1c(F)cccc1Cl` gave a remaining activity of 22.7% (enzyme activity, inhibitor; 5 µM).
`Cc1ccc(NC(=O)c2ccc(C)c(C(F)(F)F)c2)cc1C#Cc1nn(C2CCC(O)CC2)c2ncnc(N)c12` (centres unmarked) has a remaining signal of 13% (cell-free assay; 10 µM).
